Test system: α11.2 AAs 1506-1871
Experiment: Yeast two-hybrid interaction of α-actinin-1 fragments with α11.2 C-terminus
Format: binding, rabbit
Conditions: α-actinin-1 prey in pGADT7; X-α-Gal
How it was run: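 Bait plasmids (α11.2 C-terminal fragments) and α-actinin-1 full-length or fragment prey (Gal4 activation domain, pGADT7) were co-transformed into Y2H Gold yeast. Co-transformants were selected on Leu−/Trp− plates with X-α-Gal, then colonies were replated onto Leu/Trp/His/Ade quadruple-dropout plates plus X-α-Gal to score interaction.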

B1: SR234EF: C-terminal four EF hands preceded by three spectrin repeats of α-actinin-1 (AAs 391-892) (protein)
chain: RLDHLAEKFRQKASIHEAWTDGKEAMLRQKDYETATLSEIKALLKKHEAFESDLAAHQDRVEQIAAIAQELNELDYYDSPSVNARCQKICDQWDNLGALTQKRREALERTEKLLETIDQLYLEYAKRAAPFNNWMEGAMEDLQDTFIVHTIEEIQGLTTAHEQFKATLPDADKERLAILGIHNEVSKIVQTYHVNMAGTNPYTTITPQEINGKWDHVRQLVPRRDQALTEEHARQQHNERLRKQFGAQANVIGPWIQTKMEEIGRISIEMHGTLEDQLSHLRQYEKSIVNYKPKIDQLEGDHQLIQEALIFDNKHTNYTMEHIRVGWEQLLTTIARTINEVENQILTRDAKGISQEQMNEFRASFNHFDRDHSGTLGPEEFKACLISLGYDIGNDPQGEAEFARIMSIVDPNRLGVVTFQAFIDFMSRETADTDTADQVMASFKILAGDKNYITMDELRRELPPDQAEYCIARMAPYTGPDSVPGALDYMSFSTALYGESDL
modifications: left off: Gal4 activation domain, end not stated, kept
interaction of α-actinin-1 polypeptide with α11.2 AAs 1506-1871 (Y2H): consistently strong interaction readouts

From paper PMC5704914 (Biochemistry, 2017)
